Laboratory results as given in ChEMBL document CHEMBL1147678, “Discovery of a potent, nonpolyglutamatable inhibitor of glycinamide ribonucleotide transformylase” (J Med Chem, 2006).
pIC50, pKi: −log10 of the molar value.

How the values were obtained:
[1] = system: CCRF-CEM; experiment: Antiproliferative activity against human CCRF-CEM cell line; format: functional, cell-based
Summary of the method: (§1)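 CCRF-CEM human leukemia cells (parental or variant line) were continuously exposed to the test compounds for 72 h, and growth inhibition was then measured.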

[2] = system: CCRF-CEM; experiment: Antiproliferative activity against human CCRF-CEM cell line in presence of thymidine; format: functional, cell-based
[3] = system: CCRF-CEM; experiment: Antiproliferative activity against FPGS-deficient CCRF-CEM cell line; format: functional, cell-based; details: Homo sapiens; summary of the method: as §1
[4] = target: Bifunctional purine biosynthesis protein ATIC (Homo sapiens, UniProt P31939); experiment: Inhibition of human recombinant AICAR Tfase
Bifunctional purine biosynthesis protein ATIC, sequence (P31939 whole entry): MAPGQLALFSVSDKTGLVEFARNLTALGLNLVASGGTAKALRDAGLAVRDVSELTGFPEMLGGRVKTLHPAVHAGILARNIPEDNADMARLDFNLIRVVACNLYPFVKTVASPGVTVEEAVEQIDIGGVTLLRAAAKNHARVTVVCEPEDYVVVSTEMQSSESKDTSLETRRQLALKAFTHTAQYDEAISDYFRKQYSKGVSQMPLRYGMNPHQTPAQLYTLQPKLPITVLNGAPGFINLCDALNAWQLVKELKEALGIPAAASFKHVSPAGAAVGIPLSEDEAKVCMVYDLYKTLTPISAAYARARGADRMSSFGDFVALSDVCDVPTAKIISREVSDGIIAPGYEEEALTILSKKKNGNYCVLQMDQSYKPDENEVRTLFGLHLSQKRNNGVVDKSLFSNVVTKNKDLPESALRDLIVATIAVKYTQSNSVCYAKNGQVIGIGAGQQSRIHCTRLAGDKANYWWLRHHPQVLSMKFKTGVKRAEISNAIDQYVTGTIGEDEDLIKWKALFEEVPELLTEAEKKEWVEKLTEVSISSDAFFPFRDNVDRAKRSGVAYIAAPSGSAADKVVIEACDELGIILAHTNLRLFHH
Summary of the method: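 Recombinant human AICAR Tfase assayed by a previously described method. Reaction kinetics were followed for 2 min after initiation. Ki was derived from Dixon plots.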

[5] = target: T1, Trifunctional purine biosynthetic protein adenosine-3 (Homo sapiens, UniProt P22102); experiment: Inhibition of human recombinant GAR Tfase
T1 sequence (P22102 whole entry): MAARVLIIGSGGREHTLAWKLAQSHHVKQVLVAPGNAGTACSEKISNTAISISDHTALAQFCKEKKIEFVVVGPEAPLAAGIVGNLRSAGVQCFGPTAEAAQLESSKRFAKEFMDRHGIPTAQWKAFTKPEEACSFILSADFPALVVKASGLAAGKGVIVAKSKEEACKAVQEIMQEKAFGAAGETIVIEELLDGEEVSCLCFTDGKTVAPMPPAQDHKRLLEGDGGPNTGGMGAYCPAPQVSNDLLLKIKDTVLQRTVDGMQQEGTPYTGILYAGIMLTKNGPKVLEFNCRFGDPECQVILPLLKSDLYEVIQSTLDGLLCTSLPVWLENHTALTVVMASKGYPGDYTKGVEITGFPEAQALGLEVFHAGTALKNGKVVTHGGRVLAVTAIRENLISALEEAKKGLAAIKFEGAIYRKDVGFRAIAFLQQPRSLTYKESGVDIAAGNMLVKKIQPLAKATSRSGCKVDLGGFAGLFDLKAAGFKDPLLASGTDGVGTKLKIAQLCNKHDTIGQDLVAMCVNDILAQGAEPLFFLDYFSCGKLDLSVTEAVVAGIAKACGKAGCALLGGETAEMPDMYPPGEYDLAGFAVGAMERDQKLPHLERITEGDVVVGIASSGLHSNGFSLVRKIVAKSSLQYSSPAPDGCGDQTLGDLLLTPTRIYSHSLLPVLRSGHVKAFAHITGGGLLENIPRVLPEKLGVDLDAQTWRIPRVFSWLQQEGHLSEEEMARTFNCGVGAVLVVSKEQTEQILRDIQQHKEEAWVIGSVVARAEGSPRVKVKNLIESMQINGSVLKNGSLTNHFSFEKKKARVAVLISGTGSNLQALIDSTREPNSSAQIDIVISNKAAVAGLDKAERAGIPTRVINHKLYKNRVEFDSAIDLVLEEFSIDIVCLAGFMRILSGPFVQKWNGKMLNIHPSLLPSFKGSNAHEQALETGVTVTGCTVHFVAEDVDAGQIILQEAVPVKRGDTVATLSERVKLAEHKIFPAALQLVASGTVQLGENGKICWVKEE

[6] = system: CCRF-CEM; experiment: Antiproliferative activity against reduced folate carrier-deficient CCRF-CEM cell line; format: functional, cell-based; details: Homo sapiens; summary of the method: as §1
[7] = system: CCRF-CEM; experiment: Antiproliferative activity against human CCRF-CEM cell line in presence of hypoxanthine; format: functional, cell-based

| Compound | pIC50 [1] | pIC50 [2] | pIC50 [3] | pKi [4] | pKi [5] | pIC50 [6] | pIC50 [7] |
| --- | --- | --- | --- | --- | --- | --- | --- |
| Nc1nc(N)c(CCCC(C(=O)C(F)(F)F)c2ccc(C(=O)NCc3nnn[nH]3)cc2)c(=O)[nH]1 (stereo unspecified) | 5.00 | 4.52 | 4.40 | < 4.00 | 5.30 | 4.52 | < 4.00 |
| Nc1nc(N)c(CCCC(C(=O)C(F)(F)F)c2ccc(C(=O)N[C@@H](CCc3nnn[nH]3)C(=O)O)cc2)c(=O)[nH]1 (stereo partly specified) | 7.40 | 7.05 | 7.30 | 4.34 | 6.89 | 5.00 | < 4.00 |
| Nc1nc2c(c(=O)[nH]1)C[C@@H](CCc1ccc(C(=O)N[C@@H](CCC(=O)O)C(=O)O)cc1)CN2 [LOMETREXOL] | 6.70 |  | 4.60 | < 4.00 |  |  | < 4.00 |

More lines, now with the values ahead:

| pIC50 [1] | pIC50 [2] | pIC50 [3] | pKi [4] | pKi [5] | pIC50 [6] | pIC50 [7] | Compound |
| --- | --- | --- | --- | --- | --- | --- | --- |
| < 4.00 | < 4.00 | < 4.00 | < 4.00 | 4.68 | < 4.00 | < 4.00 | Nc1nc(N)c(CCCC(C(=O)C(F)(F)F)c2ccc(C(=O)NCC(=O)O)cc2)c(O)n1 (stereo unspecified) |
| 7.80 | 7.77 | < 4.00 | < 4.00 |  | < 4.00 | < 4.00 | Nc1nc(N)c(CCCC(C(=O)C(F)(F)F)c2ccc(C(=O)NC(CCC(=O)O)C(=O)O)cc2)c(O)n1 (stereo unspecified) |
